# Source: PubChem BioAssay
# The source made the active and inactive calls.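 Rule for the calls, unless noted: active = inhibition at or above 50% at 10 µM; inactive = inhibition below 50%.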
# Key:
# [1] = inhibitors of TNFa-induced NFkB p65 translocation, primary screen, imaging, HUVEC, MLSMR starter and 10KST1 sets (AID 438;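 active = inhibition above 20% together with a positive visual image hit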;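 note: compound added about 3h40 before a 20 min TNFalpha stimulation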;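 for inhibition: signal is the nuclear over cytoplasmic p65 intensity ratio per well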); conditions: HUVEC TNFa-induced p65 nuclear translocation; cell count: measured here: nuclei count (cytotoxicity indicator), at 2.08 µM; inhibition: at 2 µM, stronger effect = higher value, 0% TNFa-plus-vehicle, 100% no-TNFa wells
# [2] = inhibitors of mutant huntingtin aggregation, primary screen, imaging, exon1htt(103Q)mCFP cells, high-content imaging (AID 483;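 active = visual image review flags a hit and inhibition of aggregation exceeds 20%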;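 note: compound exposure lasted 3 days before fixation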;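 for nuclei count: percent of the per-plate median nuclei count of sample wells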); conditions: exon1htt(103Q)mCFP cell line, aggregate imaging, at 2 µM; inhibition of aggregation: stronger effect = higher value; nuclei count: measured here: cell count, toxicity
# [3] = inhibitors of E-selectin induction by TNFa, primary screen, imaging, HUVEC, immunofluorescence, MLSMR starter and 10KST1 sets (AID 487;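 active = visually confirmed hit in the image check and inhibition above 20%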;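 for inhibition: signal is fraction of cell area covered by stained E-selectin grains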;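 for nuclei count: 100% = median nuclei count of all wells on the same plate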); conditions: HUVEC TNFalpha-induced E-selectin immunofluorescence imaging, at 2 µM; inhibition: stronger effect = higher value; nuclei count: measured here: cell number, toxicity
# [4] = target: Voltage-gated potassium channel subunit beta-2 (Rattus norvegicus) (UniProt P62483); assay: KvBeta enzyme negative modulators, primary screen, biochemical, NADPH fluorescence (AID 622;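 active = fluorescence slope higher than the sample average by over 3 SD, cut at about -0.22 in these data, passing the limit was not always enough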;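 note: slope of raw intensity against log time taken from 70 to 1610 s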); conditions: recombinant KvBeta, 4-cyanobenzaldehyde reduction, at 10 µM, stronger effect = higher value
# Sequence of Voltage-gated potassium channel subunit beta-2 (Rattus norvegicus) (P62483 whole entry, looked up): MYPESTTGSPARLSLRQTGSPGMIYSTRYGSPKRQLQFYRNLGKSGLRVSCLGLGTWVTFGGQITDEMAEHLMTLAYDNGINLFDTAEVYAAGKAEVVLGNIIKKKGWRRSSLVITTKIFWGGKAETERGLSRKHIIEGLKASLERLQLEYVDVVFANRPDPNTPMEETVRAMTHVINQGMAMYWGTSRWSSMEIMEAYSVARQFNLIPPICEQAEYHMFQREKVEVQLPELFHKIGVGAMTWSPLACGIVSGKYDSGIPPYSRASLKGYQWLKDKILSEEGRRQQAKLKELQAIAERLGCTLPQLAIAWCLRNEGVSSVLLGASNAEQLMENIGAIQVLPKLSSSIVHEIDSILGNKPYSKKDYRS
# [5] = target: Voltage-gated potassium channel subunit beta-2 (Rattus norvegicus) (UniProt P62483); assay: KvBeta positive modulators, primary screen, biochemical, NADPH fluorescence (AID 623;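 active = NADPH fluorescence slope more negative than the mean of all samples by about 3 SD, 99.7% confidence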;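 note: fluorescence intensity change per second fitted from 20 to 320 s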); conditions: Recombinant KvBeta, NADPH fluorescence decrease slope, 10 min; at 10 µM; stronger effect = lower value
# [6] = target: Muscarinic acetylcholine receptor M4 (Homo sapiens) (UniProt P08173); assay: compounds altering M4/GIRK thallium flux, either direction, primary screen, M4 allosteric agonist project, cell-based, HEK293 M4/GIRK, BTC-AM (AID 625;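 active = fluorescence slope after compound addition differing from the mean of all tested samples at 99.7% confidence, mostly higher but some lower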;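 note: thallium influx through GIRK channels coupled to M4 in HEK293 cells with BTC-AM dye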); conditions: at 10 µM, actives lie on both sides
# Sequence of Muscarinic acetylcholine receptor M4 (Homo sapiens) (P08173 whole entry, looked up): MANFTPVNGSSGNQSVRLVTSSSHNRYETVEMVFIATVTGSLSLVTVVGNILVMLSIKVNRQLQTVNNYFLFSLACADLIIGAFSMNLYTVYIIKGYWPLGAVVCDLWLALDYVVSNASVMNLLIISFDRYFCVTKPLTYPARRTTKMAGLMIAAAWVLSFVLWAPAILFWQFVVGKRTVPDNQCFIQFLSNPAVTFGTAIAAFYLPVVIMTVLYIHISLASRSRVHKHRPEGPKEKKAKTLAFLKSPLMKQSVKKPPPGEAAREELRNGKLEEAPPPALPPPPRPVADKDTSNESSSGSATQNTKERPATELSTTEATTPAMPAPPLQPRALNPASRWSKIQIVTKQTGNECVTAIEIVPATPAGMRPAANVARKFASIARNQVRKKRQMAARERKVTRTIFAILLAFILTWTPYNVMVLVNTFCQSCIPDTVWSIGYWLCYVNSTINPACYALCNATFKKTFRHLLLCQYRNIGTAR
# Outline: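 Assay system: HEK293 cells with M4 receptor and GIRK channels / Controls: carbachol and DMSO controls / Schedule: 1 h dye loading, 2 min kinetic read / Technique: kinetic fluorescence with BTC-AM dye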
# [7] = inhibitors of Sendai virus-induced IRF3 signaling, primary screen, TLR/RLR signaling modifier project, cell-based, Sendai virus stimulus, luciferase, 10K MLSCN set (AID 602276); conditions: HEK293 RL24 IRF3 luciferase reporter, at 10 µM, stronger effect = higher value;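 note: firefly luciferase from ISG56 promoter only with Renilla not read in this screen; 0% = Sendai virus plus DMSO and 100% = medium plus DMSO without virus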
# [8] = inhibitors of poly I:C-induced TLR3 signaling, primary screen, cell-based, poly I:C stimulus, luciferase, 10K MLSCN set (AID 602277;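 active = inhibition of the reporter signal at or above 50%; inactive = inhibition below 50%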); conditions: HEK293-TLR3 RL24 IRF3 luciferase reporter, at 10 µM, stronger effect = higher value
SMILES,cell count [1],inhibition [1],inhibition of aggregation [2],nuclei count [2] [%],inhibition [3],nuclei count [3] [%],fluorescence slope [4],NADPH fluorescence slope [5],fluorescence slope [6],inhibition [7],inhibition [8]
CCC(=O)Nc1cccc(Br)c1,323,2.9% (inactive),17.6% (inactive),99.7,-38.1% (inactive),123,-0.541 (inactive),-6e-05 (inactive),0.0051 (inactive),-18.4% (inactive),-1.97% (inactive)
COC(=O)c1cn(C(=O)OC)c2ccccc12,447,-2.7% (inactive),10.2% (inactive),108,-17.8% (inactive),108,-0.593 (inactive),-8.8e-05 (inactive),0.00446 (inactive),13.8% (inactive),10.5% (inactive)
O=C(O)c1cccc(CN2C(=O)SC(Nc3ccccc3)C2=O)c1 (stereo unspecified),510,3.6% (inactive),5.6% (inactive),108,39.4% (inactive),108,-0.405 (inactive),6.9e-06 (inactive),0.00521 (inactive),8.76% (inactive),18.9% (inactive)
Nc1nnc(SCC(=O)N2CCN(c3ccccc3)CC2)n1-c1ccccc1,774,-11.4% (inactive),2% (inactive),99.4,-82% (inactive),111,-0.572 (inactive),-3.7e-05 (inactive),0.00636 (inactive),10.7% (inactive),21.1% (inactive)
CC(C)(C)C1CCc2c(sc3c2C(=O)NC(c2ccco2)N3)C1 (stereo unspecified),639,-34.8% (inactive),14.3% (inactive),125,15.7% (inactive),97,-0.506 (inactive),2.4e-05 (inactive),0.00491 (inactive),-39.4% (inactive),-133% (inactive)
Cc1nnc2sc(-c3cccc(NC(=O)c4cccnc4)c3)nn12,295,-6% (inactive),5% (inactive),89.2,-54% (inactive),108,-0.346 (inactive),1.1e-05 (inactive),0.006 (inactive),-21% (inactive),-15.6% (inactive)
CCC(=O)Oc1ccc2c(C)cc(=O)oc2c1C,328,3.4% (inactive),-23.4% (inactive),98.2,-42.2% (inactive),108,-0.554 (inactive),-4.5e-05 (inactive),0.00649 (inactive),10.7% (inactive),-2.94% (inactive)
Cc1ccc(-c2nnnn2CS(=O)(=O)c2ccccc2)cc1,433,-11.8% (inactive),-9.7% (inactive),114,-19.4% (inactive),122,-0.598 (inactive),-1.2e-05 (inactive),0.006 (inactive),16.3% (inactive),10.5% (inactive)
O=C(Nc1nnc(C2CCCCC2)s1)c1cccs1,511,-8.1% (inactive),-2.9% (inactive),108,-77.2% (inactive),121,-0.437 (inactive),-2.3e-05 (inactive),0.00416 (inactive),-37.9% (inactive),-113% (inactive)
COc1ccc(N2C(=O)C(Cl)=C(Nc3c(C)n(C)n(-c4ccccc4)c3=O)C2=O)cc1,607,-22.9% (inactive),-20.7% (inactive),95.1,-23.5% (inactive),102,-0.449 (inactive),3.3e-05 (inactive),0.00622 (inactive),7.07% (inactive),12.3% (inactive)
COc1cc(S(=O)(=O)NC2CCCCC2)ccc1Cl,405,7.6% (inactive),4.9% (inactive),89,3.8% (inactive),94.9,-0.417 (inactive),4.1e-05 (inactive),0.00482 (inactive),16.6% (inactive),31.9% (inactive)
Cc1cnc(C(=O)Nc2ccc(N3CCOCC3)cc2)cn1,392,3% (inactive),-7.7% (inactive),117,4.5% (inactive),101,-0.524 (inactive),-2.8e-05 (inactive),0.00612 (inactive),-19.8% (inactive),-62% (inactive)
Cc1cc(C)n2nc(C(=O)NCc3ccco3)nc2n1,389,1.4% (inactive),6.6% (inactive),103,-3.3% (inactive),109,-0.582 (inactive),-4.1e-05 (inactive),0.00618 (inactive),10.5% (inactive),10.8% (inactive)
O=C(CCNC(=O)Cn1ccc2ccccc2c1=O)NCCN1CCc2ccccc2C1,337,0.5% (inactive),16.2% (inactive),77.2,-26.8% (inactive),111,-0.474 (inactive),-0.000226 (inactive),0.00569 (inactive),-3.36% (inactive),11.4% (inactive)
O=C1c2ccccc2C(=O)N1Cc1nc2ccccc2c(=O)n1CCN1CCOCC1,383,-10.3% (inactive),-11.3% (inactive),85.7,-48.6% (inactive),160,-0.521 (inactive),1.6e-05 (inactive),0.0047 (inactive),14.9% (inactive),12.8% (inactive)
COc1ccccc1NC1=C(C)C(=O)CC1,537,10.5% (inactive),7.8% (inactive),88.4,-5.6% (inactive),102,-0.246 (inactive),-3e-05 (inactive),0.00566 (inactive),19.4% (inactive),34% (inactive)
COCCn1c(=O)[nH]c2cc(C(=O)N3CCN(c4ccccc4OC)CC3)ccc2c1=O,806,-7.9% (inactive),5.5% (inactive),102,-28.7% (inactive),117,-0.44 (inactive),9.4e-06 (inactive),0.00559 (inactive),10.5% (inactive),12.4% (inactive)
Cc1ccc(-c2nnn(CC(=O)N(CC3CCCO3)C(C(=O)NC(C)(C)C)c3ccc(F)cc3)n2)o1 (stereo unspecified),415,5.7% (inactive),3.4% (inactive),112,-64% (inactive),118,-0.563 (inactive),-3.8e-05 (inactive),0.00486 (inactive),9.86% (inactive),15.3% (inactive)
O=C1C2C3C=CC(C3)C2C(=O)N1CNc1ccc(O)cc1 (stereo unspecified),307,8.9% (inactive),-9.8% (inactive),108,32.1% (inactive),106,-0.507 (inactive),2.6e-05 (inactive),0.00588 (inactive),4.46% (inactive),2.67% (inactive)
CC(C)[C@H](NC(=O)[C@@H]1CSCN1C(=O)OC(C)(C)C)C(=O)NCC1CCC(C(=O)O)CC1 (stereo partly specified),341,8.6% (inactive),11.9% (inactive),92.5,17.3% (inactive),84.4,-0.579 (inactive),1.8e-05 (inactive),0.00513 (inactive),25.1% (inactive),22.7% (inactive)
Cc1ccc(NC(=O)CNc2cccc(C)c2C)c(C)c1,505,2.5% (inactive),-48.7% (inactive),12.5,-54.3% (inactive),107,-0.517 (inactive),-7.1e-05 (inactive),0.00498 (inactive),5.56% (inactive),-4.35% (inactive)
O=C(CSc1nnc2sc3ccccc3n12)c1ccco1,308,1.9% (inactive),23.4% (inactive),83.3,19.6% (inactive),91.6,-0.293 (inactive),-5e-05 (inactive),0.00582 (inactive),-17.8% (inactive),-83.7% (inactive)
CCOC(=O)c1ccc(N2C(=O)C3CC=CCC3C2=O)cc1 (stereo unspecified),640,-6.3% (inactive),-0.1% (inactive),104,40.6% (inactive),101,-0.545 (inactive),-1.8e-05 (inactive),0.00473 (inactive),1.51% (inactive),-1.14% (inactive)
CC(C)N(C(=O)COC(=O)c1ccc(O)cc1)C(C)C,467,1% (inactive),12.6% (inactive),112,-8.7% (inactive),121,-0.553 (inactive),-3.1e-05 (inactive),0.00574 (inactive),17.3% (inactive),14.3% (inactive)
COc1ccccc1NC(=O)C1CC(=O)N(c2ccc(F)cc2)C1 (stereo unspecified),402,4.5% (inactive),13.8% (inactive),101,-46.4% (inactive),110,-0.583 (inactive),-9.7e-05 (inactive),0.00373 (inactive),-15.4% (inactive),-26.4% (inactive)
CCOC(=O)c1cnc(-n2nc(C)cc2C)nc1Nc1ccc(N(C)C)cc1,603,-15.5% (inactive),30.6% (inactive),84,-51.8% (inactive),88.2,-0.574 (inactive),-4.7e-05 (inactive),0.00563 (inactive),4.06% (inactive),4.11% (inactive)
